# How the values were obtained:
# [1] = system: Plasmodium falciparum; experiment: In vitro antimalarial activity against chloroquine-resistant Plasmodium falciparum CDC/Indochina III W2; type: functional, organism-based
# Outline: (§1)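 Compound DMSO solution diluted 400-fold in RPMI 1640 containing 25 mM Hepes, 32 mM NaHCO3 and 10% human plasma, then 2-fold serial dilutions over 11 concentrations. Parasites exposed 48 h at 37 °C under 5% O2/5% CO2/90% N2, then [3H]hypoxanthine added for a further 18 h. DNA harvested onto glass filters and counted by scintillation. IC50 from logistic dose-response fit.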
# [2] = system: Plasmodium falciparum; experiment: In vitro antimalarial activity against chloroquine-sensitive Plasmodium falciparum D6 (CDC/Sierra Leone I); type: functional, organism-based; outline: as §1
# [3] = Ratio of IC50 of W2 strain to D6 strain.; type: functional
# Outline: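 Resistance index is IC50 against chloroquine-resistant P. falciparum W2 (CDC/Indochina III) divided by IC50 against chloroquine-sensitive D6 (CDC/Sierra Leone I). Compounds dissolved in DMSO, diluted 400-fold into RPMI 1640 with 25 mM Hepes, 32 mM NaHCO3 and 10% human plasma, then 2-fold serially over 11 concentrations. Parasites were exposed for 48 h at 37 °C (5% O2, 5% CO2, 90% N2), then given [3H]hypoxanthine for 18 h. IC50 came from logistic fits.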
# [4] = system: Plasmodium falciparum; experiment: In vitro antimalarial activity against chloroquine-sensitive Plasmodium falciparum D6 (CDC/Sierra Leone I); Not active; type: functional, organism-based; outline: as §1
# [5] = system: Plasmodium falciparum; experiment: In vitro antimalarial activity against chloroquine-resistant Plasmodium falciparum CDC/Indochina III W2; Not active; type: functional, organism-based; outline: as §1
# [6] = system: Plasmodium falciparum; experiment: In vitro antimalarial activity against chloroquine-sensitive Plasmodium falciparum CDC/Sierra Leone I D6; Not active; type: functional, organism-based; outline: as §1
# [7] = Compound was evaluated for the pKa value in water at 20 degrees Centigrade; type: physicochemical
pKa [7],SMILES,IC50 [1] [µM],IC50 [2] [µM],Resistance index [3],IC50 [4],IC50 [5],IC50 [6]
–,COc1ccc(OC)c(C(=O)/C=C/c2cccc(Cl)c2Cl)c1,0.92,1.1,0.8,–,–,–
–,COc1ccc(C(=O)/C(C)=C/c2ccc(Cl)cc2Cl)c(OC)c1,2.46,6.26,0.4,–,–,–
–,COc1ccc(C(=O)/C=C/c2cccc(Cl)c2Cl)cc1OC,1.14,1.96,0.6,–,–,–
–,COc1ccc(C(=O)CCc2ccc(F)c(F)c2)c(OC)c1,> 16,> 16,–,Not Active,Not Active,–
–,COc1cccc(OC)c1C(=O)/C=C\c1ccc(Cl)cc1,0.77,1.24,0.6,–,–,–
–,COc1ccc(/C=C/C(=O)c2ccc(F)cc2F)c(OC)c1,11.1,19.1,0.6,–,–,–
–,COc1ccc(C(=O)/C=C/c2cc3ccccc3nc2Cl)cc1OC,0.51,0.72,0.7,–,–,–
–,COc1ccc(C(=O)/C=C/c2ccc(Cl)cc2Cl)c(OC)c1,0.9,0.77,1.2,–,–,–
–,COc1ccc(C(=O)/C=C/c2ccc(F)c(F)c2)c(OC)c1,2.09,2.1,1,–,–,–
–,COc1ccc(C(=O)/C=C\c2ccc(Cl)cc2Cl)c(OC)c1OC,0.36,0.43,0.8,–,–,–
–,COc1ccc(C(=O)/C=C/c2cccc(Cl)c2Cl)c(OC)c1,1.38,1.29,1.1,–,–,–
–,COc1ccc(C(=O)/C=C/c2cc3ccccc3nc2Cl)c(OC)c1,1,1.29,0.8,–,–,–
–,O=C(/C=C/c1cc2ccccc2nc1Cl)c1cccnc1,0.71,2.53,0.3,–,–,–
–,O=C(/C=C\c1ccnc2ccccc12)c1ccc(Cl)c(Cl)c1,0.8,1.69,0.5,–,–,–
–,O=C(/C=C\c1ccnc2ccccc12)c1cc(Cl)ccc1Cl,0.23,0.19,1.2,–,–,–
–,COc1ccc(OC)c(C(=O)/C=C\c2ccc(Cl)cc2Cl)c1,0.75,0.92,0.8,–,–,–
–,COc1ccc(C(=O)CCc2ccc(Cl)cc2Cl)c(OC)c1,> 15,> 15,–,–,Not Active,Not Active
–,COc1ccc(C(=O)/C=C/c2ccc(C(F)(F)F)cc2)c(OC)c1,0.75,0.68,1.1,–,–,–
–,COc1ccc(/C=C(\C)C(=O)c2ccc(Cl)cc2Cl)c(OC)c1,> 14,> 14,–,Not Active,Not Active,–
–,O=C(/C=C/c1cc2ccccc2nc1Cl)c1ccc(F)cc1F,1,0.98,1,–,–,–
–,O=C(/C=C/c1ccc(Cl)cc1Cl)c1ccc(-n2ccnc2)cc1,1.18,0.9,1.3,–,–,–
–,COc1ccc(C(=O)/C=C/c2ccc(F)cc2F)c(OC)c1,1.9,1.95,1,–,–,–
5.4,c1ccc2cnccc2c1 [ISOQUINOLINE],–,–,–,–,–,–
–,COc1ccc(/C=C/C(=O)c2ccc(Cl)cc2Cl)c(OC)c1,3.8,3.4,1.1,–,–,–
